Results taken from ChEMBL document CHEMBL1142636 (2000).

Key:
SK-MEL-5 = experiment: Growth inhibition of human SK-MEL-5 cells; format: functional; conditions: read-out: pLC50 (the source's name) (converted)
In short: (§1)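 Tested at the NCI in its human disease-oriented in vitro screen of 60 tumour cell lines, following the Monks et al. methods. Activity is expressed as GI50, given as log molar values.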

COLO 205 = experiment: Growth inhibition of human COLO205 cells; format: functional
MDA-MB-231 = experiment: Growth inhibition of human MDA-MB-231 cells; format: functional; conditions: read-out: pLC50 (the source's name) (converted)
M14 = experiment: Growth inhibition of human M14 cells; format: functional; conditions: read-out: pLC50 (the source's name) (converted)
MDA-N = experiment: Growth inhibition of human MDA-N cells; format: functional; conditions: read-out: pLC50 (the source's name) (converted)
IGROV-1 = experiment: Growth inhibition of human IGROV1 cells; format: functional; conditions: read-out: pLC50 (the source's name) (converted)
ACHN = experiment: Growth inhibition of human ACHN cells; format: functional; conditions: read-out: pLC50 (the source's name) (converted)
SK-OV-3 = experiment: Growth inhibition of human SK-OV-3 cells; format: functional; conditions: read-out: pLC50 (the source's name) (converted); in short: as §1
[1] = Growth inhibition of human OVACR5 cells; format: functional; conditions: read-out: pLC50 (the source's name) (converted)
UACC-257 = experiment: Growth inhibition of human UACC257 cells; format: functional; conditions: read-out: pLC50 (the source's name) (converted); in short: as §1
HOP-18 = experiment: Growth inhibition of human HOP18 cells; format: functional; conditions: read-out: pLC50 (the source's name) (converted)
SW-620 = experiment: Growth inhibition of human SW620 cells; format: functional; in short: as §1
SF-268 = experiment: Growth inhibition of human SF268 cells; format: functional; in short: as §1
MOLT-4 = experiment: Growth inhibition of human MOLT4 cells; format: functional
[2] = Growth inhibition of human LXFL529 cells; format: functional; conditions: LXFL 529
M19-MEL = experiment: Growth inhibition of human M19-MEL cells; format: functional; conditions: read-out: pLC50 (the source's name) (converted)
XF498 = experiment: Growth inhibition of human XF498 cells; format: functional; conditions: read-out: pLC50 (the source's name) (converted); in short: as §1
SK-MEL-28 = experiment: Growth inhibition of human SK-MEL-28 cells; format: functional; conditions: read-out: pLC50 (the source's name) (converted); in short: as §1
CAKI-1 = experiment: Growth inhibition of human CAKI1 cells; format: functional; conditions: read-out: pLC50 (the source's name) (converted)
[3] = Growth inhibition of human RPMI8266 cells; format: functional; conditions: read-out: pLC50 (the source's name) (converted)
DMS-273 = experiment: Growth inhibition of human DMS273 cells; format: functional
SNB-19 = experiment: Growth inhibition of human SNB19 cells; format: functional; conditions: read-out: pLC50 (the source's name) (converted); in short: as §1
KM12 = experiment: Growth inhibition of human KM12 cells; format: functional; conditions: read-out: pLC50 (the source's name) (converted)
SR = experiment: Growth inhibition of human SR cells; format: functional; in short: as §1
DLD-1 = experiment: Growth inhibition of human DLD1 cells; format: functional
NCI-H226 = experiment: Growth inhibition of human NCI-H226 cells; format: functional
KM-20L2 = experiment: Growth inhibition of human KM20L2 cells; format: functional; conditions: read-out: pLC50 (the source's name) (converted)
HOP-62 = experiment: Growth inhibition of human HOP62 cells; format: functional
HCT-15 = experiment: Growth inhibition of human HCT15 cells; format: functional; conditions: read-out: pLC50 (the source's name) (converted)
TK-10 = experiment: Growth inhibition of human TK10 cells; format: functional; conditions: read-out: pLC50 (the source's name) (converted); in short: as §1
HCC 2998 = experiment: Growth inhibition of human HCC2998 cells; format: functional
A549 = experiment: Growth inhibition of human A549 cells; format: functional
T47D = experiment: Growth inhibition of human T47D cells; format: functional; in short: as §1
[4] = Growth inhibition of human DMS144 cells; format: functional
SK-MEL-2 = experiment: Growth inhibition of human SK-MEL-2 cells; format: functional; conditions: read-out: pLC50 (the source's name) (converted); in short: as §1
UACC-62 = experiment: Growth inhibition of human UACC62 cells; format: functional; conditions: read-out: pLC50 (the source's name) (converted); in short: as §1
SF-295 = experiment: Growth inhibition of human SF295 cells; format: functional; conditions: read-out: pLC50 (the source's name) (converted); in short: as §1
NCI-H322M = experiment: Growth inhibition of human NCI-H322M cells; format: functional
A498 = experiment: Growth inhibition of human A498 cells; format: functional; conditions: read-out: pLC50 (the source's name) (converted)
HT-29 = experiment: Growth inhibition of human HT29 cells; format: functional
UO-31 = experiment: Growth inhibition of human UO31 cells; format: functional; conditions: read-out: pLC50 (the source's name) (converted); in short: as §1
[5] = Growth inhibition of human […] cells; format: functional; conditions: read-out: pLC50 (the source's name) (converted)
786-0 = experiment: Growth inhibition of human 786-0 cells; format: functional; conditions: read-out: pLC50 (the source's name) (converted)
MCF7 = experiment: Growth inhibition of human MCF7 cells; format: functional; conditions: read-out: pLC50 (the source's name) (converted)
NCI-H460 = experiment: Growth inhibition of human NCI-H460 cells; format: functional
K562 = experiment: Growth inhibition of human K562 cells; format: functional
U-251 = experiment: Growth inhibition of human U251 cells; format: functional; conditions: read-out: pLC50 (the source's name) (converted); in short: as §1
BT-549 = experiment: Growth inhibition of human BT549 cells; format: functional
PC-3 = experiment: Growth inhibition of human PC3 cells; format: functional; conditions: read-out: pLC50 (the source's name) (converted)
Malme-3M = experiment: Growth inhibition of human MALME-3M cells; format: functional; conditions: read-out: pLC50 (the source's name) (converted)
[6] = Growth inhibition of human OVACR8 cells; format: functional; conditions: read-out: pLC50 (the source's name) (converted)
SNB-75 = experiment: Growth inhibition of human SNB75 cells; format: functional; conditions: read-out: pLC50 (the source's name) (converted); in short: as §1
SF-539 = experiment: Growth inhibition of human SF539 cells; format: functional; conditions: read-out: pLC50 (the source's name) (converted); in short: as §1
DU-145 = experiment: Growth inhibition of human DU145 cells; format: functional; conditions: read-out: pLC50 (the source's name) (converted)
HOP-92 = experiment: Growth inhibition of human HOP92 cells; format: functional; conditions: read-out: pLC50 (the source's name) (converted)
MDA-MB-435 = experiment: Growth inhibition of human MDA-MB-435 cells; format: functional
[7] = Growth inhibition of human MCF7/ADR-RES cells; format: functional; conditions: NCI/ADR-RES, read-out: pLC50 (the source's name) (converted)
LOX IMVI = experiment: Growth inhibition of human LOX IMVI cells; format: functional; conditions: read-out: pLC50 (the source's name) (converted)
EKVX = experiment: Growth inhibition of human EKVX cells; format: functional; conditions: read-out: pLC50 (the source's name) (converted)
RXF 393 = experiment: Growth inhibition of human […] cells; format: functional; conditions: read-out: pLC50 (the source's name) (converted)
CCRF-CEM = experiment: Growth inhibition of human CCRF-CEM cells; format: functional
SN12C = experiment: Growth inhibition of human SN12C cells; format: functional; conditions: read-out: pLC50 (the source's name) (converted); in short: as §1
NCI-H522 = experiment: Growth inhibition of human NCI-H522 cells; format: functional; conditions: read-out: pLC50 (the source's name) (converted)
HCT-116 = experiment: Growth inhibition of human HCT116 cells; format: functional; conditions: read-out: pLC50 (the source's name) (converted)
Hs-578T = experiment: Growth inhibition of human HS578T cells; format: functional; conditions: read-out: pLC50 (the source's name) (converted)
[8] = Growth inhibition of human OVACR4 cells; format: functional; conditions: read-out: pLC50 (the source's name) (converted)
[9] = Growth inhibition of human HL60(TB) cells; format: functional, HL-60(TB); conditions: HL-60, read-out: pLC50 (the source's name) (converted)
NCI-H23 = experiment: Growth inhibition of human NCI-H23 cells; format: functional

Cc1cc2c3ccccc3n3c2c2c1O[C@@]1(C)CC[C@H]([C@@H]2C1)C3(C)C
> 25.1 µM: CC50 (SK-MEL-5) | LC50 (COLO 205) | CC50 (MDA-MB-231) | CC50 (M14) | CC50 (MDA-N) | CC50 (IGROV-1) | CC50 (ACHN) | CC50 (SK-OV-3) | CC50 [1] | CC50 (UACC-257) | CC50 (HOP-18) | LC50 (SW-620) | LC50 (SF-268) | LC50 (MOLT-4) | LC50 [2] | CC50 (M19-MEL) | CC50 (XF498) | CC50 (SK-MEL-28) | CC50 (CAKI-1) | CC50 [3] | LC50 (DMS-273) | CC50 (SNB-19) | CC50 (KM12) | LC50 (SR) | LC50 (DLD-1) | LC50 (NCI-H226) | CC50 (KM-20L2) | LC50 (HOP-62) | CC50 (HCT-15) | CC50 (TK-10) | LC50 (HCC 2998) | LC50 (A549) | LC50 (T47D) | LC50 [4] | CC50 (SK-MEL-2) | CC50 (UACC-62) | CC50 (SF-295) | LC50 (NCI-H322M) | CC50 (A498) | LC50 (HT-29) | CC50 (UO-31) | CC50 [5] | CC50 (786-0) | CC50 (MCF7) | LC50 (NCI-H460) | LC50 (K562) | CC50 (U-251) | LC50 (BT-549) | CC50 (PC-3) | CC50 (Malme-3M) | CC50 [6] | CC50 (SNB-75) | CC50 (SF-539) | CC50 (DU-145) | CC50 (HOP-92) | LC50 (MDA-MB-435) | CC50 [7] | CC50 (LOX IMVI) | CC50 (EKVX) | CC50 (RXF 393) | LC50 (CCRF-CEM) | CC50 (SN12C) | CC50 (NCI-H522) | CC50 (HCT-116) | CC50 (Hs-578T) | CC50 [8] | CC50 [9] | LC50 (NCI-H23)
